Measurements of several laboratories.
Lines come from different studies, so protocols differ.
PIK3CG: Phosphatidylinositol 4,5-bisphosphate 3-kinase catalytic subunit gamma isoform (PIK3CG, Homo sapiens, UniProt P48736)
ADRA2B: Alpha-2B adrenergic receptor (ADRA2B, Homo sapiens, UniProt P18089)

`Cc1ccc(CN2C(=O)C(=Nc3c(C(C)C)cccc3C(C)C)c3ccccc32)cc1` has an IC50 of 18.6 nM (PIK3CG; enzyme activity; inhibitor; ADP detection).
For `CC(C)C[C@H](NC(=O)[C@H](CC(C)C)NC(=O)[C@H](Cc1c[nH]c2ccccc12)NC(=O)[C@H](CCC(N)=O)NC(=O)[C@@H](NC(=O)[C@H](Cc1ccccc1)NC(=O)[C@H](CC(=O)O)NC(=O)[C@H](CCC(N)=O)NC(=O)[C@H](C)NC(=O)[C@H](C)NC(=O)[C@H](CCCNC(=N)N)NC(=O)[C@H](CCC(=O)O)NC(=O)[C@H](CC(=O)O)NC(=O)[C@H](CC(C)C)NC(=O)[C@H](Cc1ccc(O)cc1)NC(=O)[C@H](CCCCN)NC(=O)[C@H](CO)NC(=O)[C@H](Cc1ccc(O)cc1)NC(=O)[C@H](CC(=O)O)NC(=O)[C@H](CO)NC(=O)[C@@H](NC(=O)[C@H](Cc1ccccc1)NC(=O)[C@@H](NC(=O)CNC(=O)[C@H](CCC(N)=O)NC(=O)C(C)(C)NC(=O)[C@@H](N)Cc1c[nH]cn1)[C@@H](C)O)[C@@H](C)O)C(C)C)C(=O)N[C@@H](CC(=O)O)C(=O)NCC(=O)NCC(=O)N1CCC[C@H]1C(=O)N[C@@H](CO)C(=O)N[C@@H](CC(C)C)C(=O)N[C@@H](CCCNC(=N)N)C(=O)N[C@@H](Cc1c[nH]cn1)C(=O)N[C@@H](Cc1ccc(O)cc1)C(=O)N[C@@H](CC(C)C)C(=O)N[C@@H](CC(N)=O)C(=O)N[C@@H](CC(C)C)C(=O)N[C@H](C(=O)N[C@H](C(=O)N[C@@H](CCCNC(=N)N)C(=O)N[C@@H](CCC(N)=O)C(=O)N[C@@H](CCCNC(=N)N)C(=O)N[C@@H](Cc1ccc(O)cc1)C(N)=O)[C@@H](C)O)C(C)C`, the EC50 was 0.4 nM (Neuropeptide Y receptor type 2 (NPY2R, Homo sapiens, UniProt P49146); reporter gene; agonist; luciferase).
The IC50 of `CCC(C(=O)N1C(=O)C(=Nc2ccc(Cl)cc2Br)c2ccccc21)c1ccccc1` (centres unmarked) is reported as 28.3 nM (PIK3CG; enzyme activity; inhibitor; ADP detection).
`Cc1cc(Oc2ncccc2CN2CCN(c3ccc(Cl)cc3)CC2)ccc1-c1c(C)c(=O)[nH]c(=O)n1C` gave a Ki of 338 nM (ADRA2B; ligand displacement; radioligand).
`CN1CCc2nc(NC(=O)C3=NN(c4ccc(F)cc4)C(C(N)=O)C3)sc2C1` (centres unmarked) gave a Kd of over 71000 nM (DDB1- and CUL4-associated factor 7 (Homo sapiens, UniProt P61962); binding; SPR).
The Ki of `Cc1cc(Oc2ncccc2CN2CCN(c3ccccc3O)CC2)ccc1-c1c(C)c(=O)[nH]c(=O)n1C` is reported as 97.5 nM (ADRA2B; ligand displacement; radioligand).
The IC50 of `CCc1ccc(N=C2C(=O)N(Cc3ccccc3)c3ccccc32)cc1` is reported as 2.09 nM (PIK3CG; enzyme activity; inhibitor; ADP detection).
With `Cn1ccc(-c2ccc(-c3cc(C(=O)O)cc4cc(-c5ccc(C(F)(F)F)cc5)ccc34)cc2)n1` the Ki was 1900 nM (Sigma intracellular receptor 2 (TMEM97, Homo sapiens, UniProt Q5BJF2); cell-free assay; radioligand).
`NC(=O)C1CN(C(=O)CCl)c2ccccc2O1` (centres unmarked) has a Kd of 13000 nM (Creatine kinase U-type, mitochondrial (CKMT1A, Homo sapiens, UniProt P12532); binding; MST).
For `Cc1cc(Oc2ncccc2CN2CCN(c3ccccc3C)CC2)ccc1-c1c(C)c(=O)[nH]c(=O)n1C`, the Ki was 28.4 nM (ADRA2B; ligand displacement; radioligand).
`CCN1/C(=C/C(C)=O)Sc2ccc(F)cc21` gave a Ki of 987 nM (ADRA2B; ligand displacement; radioligand).
`Cc1ccc(CN2C(=O)C(=Nc3cccc(C)c3)c3ccccc32)cc1` gave an IC50 of 0.98 nM (PIK3CG; enzyme activity; inhibitor; ADP detection).
The Ki of `Cc1cc(Oc2ncccc2CN2CCN(c3ccc(Br)cc3)CC2)ccc1-c1c(C)c(=O)[nH]c(=O)n1C` is reported as 125 nM (ADRA2B; ligand displacement; radioligand).
With `Nc1ncnc2c1ncn2C1CCCC1` the Kd was 52 nM (Inositol-tetrakisphosphate 1-kinase (Homo sapiens, UniProt Q13572); binding; ITC; pH 7.2).
